Data reported in paper PMC10360043 (FASEB journal : official publication of the Federation of …, 2023).
One block for each molecule: values may come before it.

What was measured:
LTR1 receptor = conditions: cited from earlier work
PDI = PDI (Homo sapiens, UniProt P07237); assay: Insulin-based turbidimetric assay, PDI; assay type: biochemical; conditions: insulin turbidity assay, 6-point dose curve
How it was run: (§1)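 Recombinant enzymes were purchased. Test compound was tested as a 6-point dilution series with enzyme at 10 μg/mL final (ERp5 at 30 μg/mL), 125 μM bovine recombinant insulin, 2 mM EDTA and 100 mM potassium phosphate. The reaction was started with 0.3 mM DTT, and insulin aggregation turbidity was read every minute for 75 min.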

ERp5 = target: T1, ERp5 (Homo sapiens, UniProt Q15084); assay: Insulin-based turbidimetric assay, ERp5; assay type: biochemical; conditions: insulin turbidity assay, 6-point dose curve
T1 sequence (Q15084 20-440): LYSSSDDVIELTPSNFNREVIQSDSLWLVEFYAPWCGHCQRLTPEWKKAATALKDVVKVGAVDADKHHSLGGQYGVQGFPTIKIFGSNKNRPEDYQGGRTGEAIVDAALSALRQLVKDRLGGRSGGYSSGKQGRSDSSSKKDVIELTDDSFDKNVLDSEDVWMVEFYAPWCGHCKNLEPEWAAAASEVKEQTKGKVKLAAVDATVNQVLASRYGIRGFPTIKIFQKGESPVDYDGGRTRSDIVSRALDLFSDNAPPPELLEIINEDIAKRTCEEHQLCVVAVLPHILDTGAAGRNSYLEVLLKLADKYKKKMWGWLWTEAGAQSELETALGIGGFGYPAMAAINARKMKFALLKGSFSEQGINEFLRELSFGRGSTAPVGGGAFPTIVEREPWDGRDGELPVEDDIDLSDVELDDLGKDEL
How it was run: as §1

LTR2 receptor = conditions: cited from earlier work
ERp57 = target: T2, ERp57 (Homo sapiens, UniProt P30101); assay: Insulin-based turbidimetric assay, ERp57; assay type: biochemical; conditions: insulin turbidity assay, 6-point dose curve
T2 sequence (P30101 25-505): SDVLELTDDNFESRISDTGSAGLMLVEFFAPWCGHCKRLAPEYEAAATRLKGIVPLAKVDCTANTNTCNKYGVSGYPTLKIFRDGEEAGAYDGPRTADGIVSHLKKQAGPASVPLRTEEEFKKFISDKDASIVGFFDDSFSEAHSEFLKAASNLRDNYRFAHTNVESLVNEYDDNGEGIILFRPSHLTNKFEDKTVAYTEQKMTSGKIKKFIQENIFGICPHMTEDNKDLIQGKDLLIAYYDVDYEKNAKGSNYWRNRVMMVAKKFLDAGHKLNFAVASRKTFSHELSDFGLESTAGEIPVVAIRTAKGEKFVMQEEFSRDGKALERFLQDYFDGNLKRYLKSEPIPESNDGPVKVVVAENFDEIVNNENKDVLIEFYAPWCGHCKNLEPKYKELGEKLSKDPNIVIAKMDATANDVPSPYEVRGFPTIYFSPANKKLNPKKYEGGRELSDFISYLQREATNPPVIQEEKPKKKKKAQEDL
How it was run: as §1

ERp72 = target: T3, ERp72 (Homo sapiens, UniProt P13667); assay: Insulin-based turbidimetric assay, ERp72; assay type: biochemical; conditions: insulin turbidity assay, 6-point dose curve
T3 sequence (P13667 21-645): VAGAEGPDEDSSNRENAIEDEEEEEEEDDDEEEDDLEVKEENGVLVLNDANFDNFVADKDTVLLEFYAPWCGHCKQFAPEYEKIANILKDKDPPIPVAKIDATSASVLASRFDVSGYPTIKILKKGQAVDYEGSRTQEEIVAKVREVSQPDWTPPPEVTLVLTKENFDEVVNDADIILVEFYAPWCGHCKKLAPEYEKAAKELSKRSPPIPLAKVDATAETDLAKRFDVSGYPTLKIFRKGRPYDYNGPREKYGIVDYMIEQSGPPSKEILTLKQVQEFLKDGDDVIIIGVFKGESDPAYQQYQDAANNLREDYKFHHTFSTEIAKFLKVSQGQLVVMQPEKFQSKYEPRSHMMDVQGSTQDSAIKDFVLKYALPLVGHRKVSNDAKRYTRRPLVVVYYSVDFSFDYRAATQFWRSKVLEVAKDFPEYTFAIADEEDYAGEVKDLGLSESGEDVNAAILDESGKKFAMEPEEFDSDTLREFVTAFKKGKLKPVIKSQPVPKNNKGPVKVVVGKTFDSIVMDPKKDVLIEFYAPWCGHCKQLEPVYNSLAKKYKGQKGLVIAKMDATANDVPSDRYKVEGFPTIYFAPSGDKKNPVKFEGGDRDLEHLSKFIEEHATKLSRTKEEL
How it was run: as §1

OVCAR8 cells = assay: PrestoBlue cell viability, OVCAR8; assay type: cell-based, human; conditions: for OVCAR8 cell viability, time course: concentrations and timepoints used in Figure 4A and B
EGFR = EGFR phosphorylation after EGF stimulation; assay type: cell-based, human; conditions: for decrease of EGFR phosphorylation: then EGF, OVCAR8
How it was run: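 OVCAR8 cells, grown to confluence, were serum-starved, exposed to test compound for 1 or 4 h, then stimulated with EGF (100 ng/mL final). Whole-cell extracts were made in M-PER, protein was quantified by Bradford, and samples were run on SDS-PAGE and transferred to PVDF. Blots were blocked in 5% milk/TBS, probed with anti-pEGFR-Y1068 and an HRP secondary in 3% BSA/TBS-0.1% Tween 20. Student's t-test versus the EGF control.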

CA-125 = assay: Pilot clinical trial, CA-125 in relapsed ovarian cancer; assay type: in vivo, human
[1] = system: PDI, ERp5, ERp57, and ERp72 levels in OVCAR8 cells; assay: Western blot of thiol isomerase levels in OVCAR8 cells; assay type: cell-based, human; conditions: 10 μM and 30 μM, 1 hour
HEK293 cell line = assay: PrestoBlue cell viability, HEK293; assay type: cell-based; conditions: Homo sapiens, HEK293, read-out: cell viability IC50
How it was run: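 HEK293 cells were maintained in high-glucose DMEM with 4 mM glutamine and 10% FBS. Cells were plated at 5,000 per well and grown 24 h, then exposed to test compound or vehicle for 2–24 h. PrestoBlue was added for 10–20 min at 37°C, and fluorescence was read (ex 560/em 590 nm). Signal was expressed as percent of control.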

[2] = system: tissue factor dependent Factor Xa generation; assay: Factor Xa generation assay on OVCAR8 cells; assay type: cell-based, human; conditions: 1, 3, 10, and 30 µM, 30 minutes; significant at 10 and 30 µM
plasma thiol isomerase = assay: Plasma thiol isomerase activity of patients; assay type: in vivo, human; conditions: day 28 versus day 0, 40 mg twice daily
[3] = double the FDA approved dose for asthma; cited from earlier work
Gab1 = Gab1 phosphorylation after EGF stimulation; assay type: cell-based, human
[4] = 40 mg, oral ingestion; cited from earlier work
[5] = Pilot clinical trial, adverse events; assay type: in vivo, human; conditions: 40 mg twice daily, four women
OVCAR8 tumors [6] = assay: OVCAR8 xenograft with cisplatin and gemcitabine; assay type: in vivo, NOG mice
OVCAR8 tumors [7] = assay: OVCAR8 xenograft in NOG mice; assay type: in vivo; conditions: 30 mg/kg i.p. daily

Sequence of PDI (P07237 18-508): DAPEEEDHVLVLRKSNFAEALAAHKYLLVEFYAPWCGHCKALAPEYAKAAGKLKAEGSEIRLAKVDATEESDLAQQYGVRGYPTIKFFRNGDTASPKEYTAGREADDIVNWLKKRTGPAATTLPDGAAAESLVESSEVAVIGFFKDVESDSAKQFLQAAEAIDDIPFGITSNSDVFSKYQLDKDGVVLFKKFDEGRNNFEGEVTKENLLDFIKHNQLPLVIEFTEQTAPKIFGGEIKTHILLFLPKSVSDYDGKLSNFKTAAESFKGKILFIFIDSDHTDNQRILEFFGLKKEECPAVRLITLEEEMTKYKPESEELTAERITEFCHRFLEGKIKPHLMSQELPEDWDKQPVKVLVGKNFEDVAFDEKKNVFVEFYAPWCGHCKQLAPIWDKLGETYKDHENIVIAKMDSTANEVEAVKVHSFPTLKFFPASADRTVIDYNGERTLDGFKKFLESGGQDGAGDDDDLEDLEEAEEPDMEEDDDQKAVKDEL

Molecule: CC(C)(O)c1ccccc1CC[C@@H](SCC1(CC(=O)O)CC1)c1cccc(/C=C/c2ccc3ccc(Cl)cc3n2)c1 [montelukast]
- potency at inhibiting the LTR1 receptor, times more potent than zafirlukast (LTR1 receptor): 2–3 times
- inhibition of PDI (PDI): inhibited all four thiol isomerases albeit with less potency
- inhibition of ERp5 (ERp5): inhibited all four thiol isomerases albeit with less potency
- effects on the LTR2 receptor (LTR2 receptor): minimal effects
- inhibition of ERp57 (ERp57): inhibited all four thiol isomerases albeit with less potency
- inhibition of ERp72 (ERp72): inhibited all four thiol isomerases albeit with less potency

Molecule: PACMA-31
- OVCAR8 cell viability, time course (OVCAR8 cells): minimally altered
- inhibition of EGFR activation (EGFR; OVCAR8, Figure 4B): inhibited EFGR activation in a concentration-dependent manner

- inhibition of PDI (PDI): concentration-dependent manner
- reduction of plasma thiol isomerase activity (plasma thiol isomerase): three out of four patients
- inhibition of ERp5 (ERp5): concentration-dependent manner
- inhibition of ERp57 (ERp57): concentration-dependent manner
- IC50 (OVCAR8 cells; Homo sapiens, OVCAR-8, read-out: cell viability IC50): 12 µM
- inhibition of ERp72 (ERp72): concentration-dependent manner
Molecule: COc1cc(C(=O)NS(=O)(=O)c2ccccc2C)ccc1Cc1cn(C)c2ccc(NC(=O)OC3CCCC3)cc12 [zafirlukast]
- CA-125 response (CA-125; 40 mg twice daily, four women): None of the women demonstrated a decrease in CA-125
- mean change in CA-125 (CA-125; following 40 mg twice daily, 0.036 prior to treatment): 0.015 U/mL per day
- mean CA-125 doubling time (CA-125; following 40 mg twice daily, 29.8 days prior to treatment): 85.69 days
- change in thiol isomerase expression [1]: No significant change
- IC50 (HEK293 cell line): > 100 µM
- Factor Xa generation [2]: dose dependent decrease
- tolerability of the 40 mg dose [3]: well tolerated
- decrease of Gab1 phosphorylation (Gab1; 10 μM, 1 hour, then EGF, OVCAR8): 37%
- Gab1 phosphorylation decreased to (Gab1; all other time points and concentrations (10 μM 4 hours; 30 μM 1 and 4 hours)): ≤ 5%
- effects on the LTR2 receptor (LTR2 receptor): minimal effects
- peak plasma concentration [4]: ~ 3 μM
- grade 3 or higher adverse events [5]: no grade 3 or higher adverse events reported
- hemorrhage [5]: no cases of hemorrhage reported
- toxicity considered possibly related to zafirlukast [5]: headache (grade 1)
- OVCAR8 cell viability, time course (OVCAR8 cells): minimally altered
- decrease of EGFR phosphorylation (EGFR; 10 μM, 1 hour): 18%
- decrease of EGFR phosphorylation (EGFR; 10 μM, four hours): 39%
- decrease of EGFR phosphorylation (EGFR; 30 μM, 1 hour): 27%
- decrease of EGFR phosphorylation (EGFR; 30 μM, four hours): 52%
- mean decrease of tumor volume relative to cisplatin-gemcitabine alone (OVCAR8 tumors [6]; 30 mg/kg zafirlukast daily added to 5 mg/kg cisplatin and 120 mg/kg gemcitabine weekly, after 4 weeks): 38%
- decrease in tumor volume compared to the vehicle control (OVCAR8 tumors [6]; zafirlukast plus cisplatin and gemcitabine, end of the study): 83%
- lung metastasis score (scale 0–4) (OVCAR8 tumors [7]; 32 days, control group 2.5): 0.25
- mean decrease in tumor volume compared to controls (OVCAR8 tumors [7]; day 32): 42%
